Experimental data: ChEMBL document CHEMBL4609978, “Synthesis and evaluation of 2'-dihalo ribonucleotide prodrugs with activity against hepatitis C virus” (Bioorg Med Chem, 2020)

Tests used:
Hepatitis C virus [1] = test: Antiviral activity against HCV genotype 1b Con1 infected in human HuH7 replicon cells assessed as inhibition of viral replication after 3 days by luciferase reporter gene assay; assay type: functional, organism-based, Hepacivirus hominis; settings: subtype 1b Con1, Huh-7, 72 h
How it was run: (§1)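 Stable subgenomic replicon cell lines (genotype 1a-H77 or 1b-Con1) carrying a luciferase reporter; compounds added in DMEM with 5% FBS, cells incubated 3 days with or without compound, then lysed and luciferase activity read; EC50 from nonlinear regression fit to 4-parameter logistic equation.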

[2] = Cytotoxicity against human HuH7 cells assessed as reduction in cell viability; assay type: cell-based, Huh-7; settings: read-out: TD50 (the source's name)
Hepatitis C virus [3] = test: Antiviral activity against HCV genotype 1a H77 infected in human HuH7 replicon cells assessed as inhibition of viral replication after 3 days by luciferase reporter gene assay; assay type: functional, organism-based, Hepacivirus hominis; settings: subtype 1a H77, Huh-7, 72 h; how it was run: as §1
[4] = Prodrug conversion in Beagle dog liver assessed as nucleotide triphosphate level at 5 mg/kg, po co-dosed with 5 mg/kg sofosbuvir measured after 24 hrs by LC-MS/MS analysis; assay type: ADME, organism-based, Canis lupus familiaris; settings: in vivo
How it was run: (§2)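 Beagle dogs (3 per time point) given single oral prodrug 5 mg/kg in EtOH:PEG-400:Phosal 53 MCT (10:30:60, w/w), cassette-dosed with sofosbuvir 5 mg/kg as internal standard; liver biopsies at 4 or 24 h, flash frozen, triphosphate measured by LC-MS/MS.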

[5] = Prodrug conversion in Beagle dog liver assessed as nucleotide triphosphate level at 5 mg/kg, po administered as single dose measured after 4 hrs by LC-MS/MS analysis; assay type: ADME, organism-based, Canis lupus familiaris; settings: in vivo
[6] = Intrinsic clearance in dog hepatocytes; assay type: ADME, cell-based, Canis lupus familiaris, Hepatocyte; settings: read-out: CLH (converted)
[7] = Unbound drug level in human plasma; assay type: ADME, cell-free
[8] = Stability in dog plasma assessed as parent compound remaining after 4 hrs; assay type: ADME, cell-free, Canis lupus familiaris; settings: read-out: Stability
How it was run: (§3)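 Prodrug incubated 4 h at 37 °C in dog or human plasma; result given as percent parent remaining.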

Hepatitis C virus [9] = test: Antiviral activity against HCV genotype 1b Con1 over expressing CES1 infected in human HuH7 replicon cells assessed as inhibition of viral replication after 3 days by luciferase reporter gene assay; assay type: functional, organism-based, Hepacivirus hominis; settings: subtype 1b Con1, Huh-7, 72 h
[10] = Stability in human plasma assessed as parent compound remaining after 4 hrs; assay type: ADME, cell-free; settings: read-out: Stability; how it was run: as §3
[11] = Prodrug conversion in Beagle dog liver assessed as nucleotide triphosphate level at 5 mg/kg, po co-dosed with 5 mg/kg sofosbuvir measured after 4 hrs by LC-MS/MS analysis; assay type: ADME, organism-based, Canis lupus familiaris; settings: in vivo; how it was run: as §2
[12] = Prodrug conversion in human primary hepatocytes assessed as nucleotide triphosphate level at 100 uM incubated for 4 hrs and followed by compound washout for 20 hrs and measured following 24 hrs incubation period by LC-MS/MS analysis; assay type: ADME, cell-based, Hepatocyte
How it was run: (§4)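 Cryopreserved primary human hepatocytes plated ~55,000 viable cells/well on collagen, medium changed after 4–6 h to Williams E maintenance medium with Geltrex 0.35 mg/mL, overnight at 37 °C; prodrug 100 µM for 4 h, then washed; second plate held a further 20 h drug-free; cells washed with ice-cold HBSS, triphosphate measured by LC-MS/MS at 4 or 24 h.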

[13] = Prodrug conversion in human primary hepatocytes assessed as nucleotide triphosphate level at 100 uM incubated for 4 hrs followed by compound wash-out for 20 hrs and measured following 4 hrs incubation period by LC-MS/MS analysis; assay type: ADME, cell-based, Hepatocyte; how it was run: as §4
[14] = Prodrug conversion in Beagle dog liver assessed as nucleotide triphosphate level at 5 mg/kg, po administered as single dose measured after 24 hrs by LC-MS/MS analysis; assay type: ADME, organism-based, Canis lupus familiaris; settings: in vivo
[15] = Distribution coefficient, logD of compound by HT-LCMS analysis; assay type: physicochemical; settings: octanol/water
[16] = Aqueous solubility of compound in pH 7.4 phosphate buffer; assay type: physicochemical
[17] = Unbound drug level in dog plasma; assay type: ADME, cell-free, Canis lupus familiaris
Hepatitis C virus [18] = test: Antiviral activity against HCV genotype 6a expressing wild type NS5B infected in human HuH7 replicon cells assessed as inhibition of viral replication after 4 days by luciferase reporter gene based assay; assay type: functional, organism-based, Hepacivirus hominis; settings: subtype 6a, Huh-7, 96 h
Hepatitis C virus [19] = test: Antiviral activity against HCV genotype 4a expressing wild type NS5B infected in human HuH7 replicon cells assessed as inhibition of viral replication after 4 days by luciferase reporter gene based assay; assay type: functional, organism-based, Hepacivirus hominis; settings: subtype 4a, Huh-7, 96 h
Hepatitis C virus [20] = test: Antiviral activity against HCV genotype 3a expressing NS5B S282T mutant infected in human HuH7 replicon cells assessed as inhibition of viral replication after 4 days by luciferase reporter gene based assay; assay type: functional, organism-based, Hepacivirus hominis; settings: subtype 3a, Huh-7, 96 h
Hepatitis C virus [21] = test: Antiviral activity against HCV genotype 2a expressing wild type NS5B infected in human HuH7 replicon cells assessed as inhibition of viral replication after 4 days by luciferase reporter gene based assay; assay type: functional, organism-based, Hepacivirus hominis; settings: subtype 2a, Huh-7, 96 h
Hepatitis C virus [22] = test: Antiviral activity against HCV genotype 1b Con1 expressing wild type NS5B infected in human HuH7 replicon cells assessed as inhibition of viral replication after 4 days by luciferase reporter gene based assay; assay type: functional, organism-based, Hepacivirus hominis; settings: subtype 1b Con1, Huh-7, 96 h
Hepatitis C virus [23] = test: Antiviral activity against HCV genotype 3a expressing wild type NS5B infected in human HuH7 replicon cells assessed as inhibition of viral replication after 4 days by luciferase reporter gene based assay; assay type: functional, organism-based, Hepacivirus hominis; settings: subtype 3a, Huh-7, 96 h
Hepatitis C virus [24] = test: Antiviral activity against HCV genotype 1b Con1 expressing NS5B S282T mutant infected in human HuH7 replicon cells assessed as inhibition of viral replication after 4 days by luciferase reporter gene based assay; assay type: functional, organism-based, Hepacivirus hominis; settings: subtype 1b Con1, Huh-7, 96 h
Hepatitis C virus [25] = test: Antiviral activity against HCV genotype 2a expressing NS5B S282T mutant infected in human HuH7 replicon cells assessed as inhibition of viral replication after 4 days by luciferase reporter gene based assay; assay type: functional, organism-based, Hepacivirus hominis; settings: subtype 2a, Huh-7, 96 h
Hepatitis C virus [26] = test: Potency index, ratio of sofosbuvir EC50 to compound EC50 for HCV genotype 1a H77 infected in human HuH7 replicon cells assessed as inhibition of viral replication after 3 days by luciferase reporter gene assay; assay type: functional, Hepacivirus hominis, subtype 1a H77, Huh-7
How it was run: (§5)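 Stable subgenomic luciferase-reporter replicon Huh-7 lines, genotype 1a-H77 or 1b-Con1. Test compound and sofosbuvir comparator each run in DMEM with 5% FBS for 3 days. Cells lysed and luciferase activity read. EC50 obtained by nonlinear regression to a 4-parameter logistic equation. Index is sofosbuvir EC50 divided by compound EC50, both from this assay.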

Hepatitis C virus [27] = test: Potency index, ratio of sofosbuvir EC50 to compound EC50 for HCV genotype 1b Con1 infected in human HuH7 replicon cells assessed as inhibition of viral replication after 3 days by luciferase reporter gene assay; assay type: functional, Hepacivirus hominis, subtype 1b Con1, Huh-7; how it was run: as §5

Q: Which EC50 (Hepatitis C virus [1]) does the source give for `CC(C)OC(=O)[C@H](C)N[P@](=O)(OC[C@H]1O[C@@H](n2ccc(=O)[nH]c2=O)[C@](C)(Cl)[C@@H]1O)Oc1ccccc1` here?
A: Its EC50 is 167 nM.

Q: And the CC50 [2]?
A: The CC50 was greater than 100000 nM.

Q: And the EC50 (Hepatitis C virus [3])?
A: Its EC50 is 139 nM.

Q: With `CC(C)OC(=O)[C@H](C)N[P@](=O)(OC[C@H]1O[C@@H](n2ccc(=O)[nH]c2=O)C(Br)(Br)[C@@H]1O)Oc1ccccc1` as the compound, how does the EC50 (Hepatitis C virus [1]) read?
A: The EC50 was 522 nM.

Q: What about the CC50 [2] of the same compound?
A: Its CC50 is greater than 100000 nM.

Q: What about the EC50 (Hepatitis C virus [3]) of the same compound?
A: Its EC50 is 408 nM.

Q: What does the source list for `CC(C)OC(=O)C(C)(C)NP(=O)(OC[C@H]1O[C@@H](n2ccc(=O)[nH]c2=O)[C@](Cl)(Br)[C@@H]1O)Oc1ccccc1` (stereo not given in full)?
A: Drug metabolism [4]: 3.43 µM; EC50 (Hepatitis C virus [1]): 1380 nM; Drug metabolism [5]: 0.713 µM; CLint scaled [6]: 133 mL/min/kg; fraction unbound [7]: 0.193; remaining at 4 h [8]: 100%; EC50 (Hepatitis C virus [9]): 162 nM; remaining at 4 h [10]: 100%; Drug metabolism [11]: 4.2 µM; Drug metabolism [12]: 40 µM; Drug metabolism [13]: 157 µM; Drug metabolism [14]: 0.244 µM; logD [15]: 3.3; EC50 (Hepatitis C virus [3]): 1090 nM; solubility [16]: > 200 µM; fraction unbound [17]: 0.13

Q: With `CC(C)OC(=O)[C@H](C)N[P@](=O)(OC[C@H]1O[C@@H](n2ccc(=O)[nH]c2=O)[C@@](C)(F)[C@@H]1O)Oc1ccccc1` as the compound, how does the EC50 (Hepatitis C virus [1]) read?
A: The EC50 was greater than 10000 nM.

Q: And the CC50 [2]?
A: Its CC50 is greater than 32000 nM.

Q: What about the EC50 (Hepatitis C virus [3]) of the same compound?
A: Its EC50 is greater than 10000 nM.

Q: With `CC(C)OC(=O)[C@H](C)N[P@](=O)(OC[C@H]1O[C@@H](n2ccc(=O)[nH]c2=O)[C@](Cl)(Br)[C@@H]1O)Oc1ccccc1` as the compound, how does the Drug metabolism [4] read?
A: Its Drug metabolism is 1.02 µM.

Q: And the EC50 (Hepatitis C virus [1])?
A: Its EC50 is 147 nM.

Q: What about the EC50 (Hepatitis C virus [18]) of the same compound?
A: The EC50 was 22.7 nM.

Q: And the EC50 (Hepatitis C virus [19])?
A: Its EC50 is 29.9 nM.

Q: And the Drug metabolism [5]?
A: The Drug metabolism was 0.088 µM.

Q: What about the CLint scaled [6] of the same compound?
A: The CLint scaled was 113 mL/min/kg.

Q: What about the EC50 (Hepatitis C virus [20]) of the same compound?
A: Its EC50 is 142 nM.

Q: And the fraction unbound [7]?
A: Its fraction unbound is 0.113.

Q: And the EC50 (Hepatitis C virus [21])?
A: Its EC50 is 188 nM.

Q: What about the CC50 [2] of the same compound?
A: The CC50 was 80000 nM.

Q: And the EC50 (Hepatitis C virus [22])?
A: Its EC50 is 30.4 nM.

Q: What about the EC50 (Hepatitis C virus [23]) of the same compound?
A: Its EC50 is 31.4 nM.

Q: And the EC50 (Hepatitis C virus [24])?
A: The EC50 was 161 nM.

Q: What about the EC50 (Hepatitis C virus [25]) of the same compound?
A: The EC50 was 262 nM.

Q: And the Drug metabolism [11]?
A: Its Drug metabolism is 1.59 µM.

Q: What about the Drug metabolism [12] of the same compound?
A: The Drug metabolism was 22 µM.

Q: What about the Drug metabolism [13] of the same compound?
A: Its Drug metabolism is 110 µM.

Q: And the Drug metabolism [14]?
A: Its Drug metabolism is 0.049 µM.

Q: And the EC50 (Hepatitis C virus [3])?
A: The EC50 was 114 nM.

Q: And the fraction unbound [17]?
A: The fraction unbound was 0.213.

Q: For `CC(C)OC(=O)[C@H](C)N[P@](=O)(OC[C@H]1O[C@@H](n2ccc(=O)[nH]c2=O)C(Cl)(Cl)[C@@H]1O)Oc1ccccc1`, which “Ratio EC50” value (Hepatitis C virus [26]) is on record?
A: The value was 3 - 4.

Q: What about the EC50 (Hepatitis C virus [1]) of the same compound?
A: Its EC50 is 48 nM.

Q: And the CC50 [2]?
A: The CC50 was greater than 100000 nM.

Q: What about the “Ratio EC50” value (Hepatitis C virus [27]) of the same compound?
A: The value was 3 - 4.

Q: What about the EC50 (Hepatitis C virus [3]) of the same compound?
A: The EC50 was 43 nM.

Q: Which “Ratio EC50” value (Hepatitis C virus [26]) does the source give for `CC(C)OC(=O)[C@H](C)N[P@](=O)(OC[C@H]1O[C@@H](n2ccc(=O)[nH]c2=O)[C@@](F)(Cl)[C@@H]1O)Oc1ccccc1` here?
A: The value was 3 - 4.

Q: And the EC50 (Hepatitis C virus [1])?
A: The EC50 was 61 nM.

Q: And the CC50 [2]?
A: Its CC50 is 11000 nM.

Q: And the “Ratio EC50” value (Hepatitis C virus [27])?
A: The value was 3 - 4.

Q: And the EC50 (Hepatitis C virus [3])?
A: Its EC50 is 53 nM.
